Data reported in ChEMBL document CHEMBL2146441, “2,6-Disubstituted imidazo[2,1-b][1,3,4]thiadiazoles: search for anticancer agents” (2012).

Assays:
Format in all cases: functional
[1] = test system: DU-145; assay: Cytotoxicity against human DU145 cells assessed as cell growth at 10^-8 M after 48 hrs by SRB assay; settings: DU-145, 48 h, read-out: Activity
Procedure, shortened: (§1)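 NCI-60 screen: lines kept in RPMI 1640 with 5% FBS, seeded at 5000–40,000 cells/well by doubling time, preincubated 24 h at 37 °C in 5% CO2. Time-zero plates TCA-fixed at drug addition. DMSO stocks diluted in medium, 48 h exposure. Fixation in cold TCA (final 10% adherent, 16% suspension), 0.4% SRB stain, solubilised in 10 mM Tris base, A515. Percent growth computed against control and time-zero.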

[2] = test system: HCT-15; assay: Growth inhibition of human HCT15 cells after 48 hrs by SRB assay; settings: HCT-15, 48 h; for CC50: read-out: LC50 (the source's name)
Procedure, shortened: (§2)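 Adherent NCI-60 lines grown in RPMI 1640 with 5% FBS, seeded at 5000–40,000 cells/well, and preincubated 24 h at 37 °C, 5% CO2. Compound, stocked in DMSO, given either once at 10^-5 M or at five 10-fold dilutions for 48 h. Cells fixed with cold TCA (final 10%), stained with 0.4% SRB, and read at 515 nm. GI50 taken as 50% reduction in net protein increase versus time-zero and control plates.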

[3] = test system: EKVX; assay: Cytotoxicity against human EKVX cells assessed as cell growth at 10^-8 M after 48 hrs by SRB assay; settings: read-out: Activity; procedure, shortened: as §1
[4] = test system: MDA-MB-435; assay: Growth inhibition of human MDA-MB-435 cells after 48 hrs by SRB assay; settings: MDA-MB-435, 48 h; procedure, shortened: as §2
[5] = test system: NCI-H226; assay: Cytotoxicity against human NCI-H226 cells assessed as cell growth at 10^-7 M after 48 hrs by SRB assay; settings: NCI-H226, 48 h, read-out: Activity
[6] = test system: HOP-92; assay: Cytotoxicity against human HOP92 cells assessed as cell growth at 10^-5 M after 48 hrs by SRB assay; settings: HOP-92, 48 h, read-out: Activity
Procedure, shortened: (§3)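 NCI-60 five-dose screen. Cells were grown in RPMI 1640 with 5% FBS and seeded at 5000–40,000 cells/well according to doubling time. They were pre-incubated 24 h at 37 °C in 5% CO₂, and time-zero (Tz) plates were TCA-fixed at drug addition. Five 10-fold dilutions of DMSO stock were applied for 48 h. Read-out was SRB staining, 515 nm absorbance, with percent growth calculated versus Tz and untreated control.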

[7] = test system: IGROV-1; assay: Growth inhibition of human IGROV1 cells after 48 hrs by SRB assay; settings: IGROV-1, 48 h; for CC50: read-out: LC50 (the source's name); procedure, shortened: as §2
[8] = test system: M14; assay: Cytotoxicity against human M14 cells assessed as cell growth at 10^-8 M after 48 hrs by SRB assay; settings: M14, 48 h, read-out: Activity
[9] = test system: NCI-H322M; assay: Cytotoxicity against human NCI-H322M cells assessed as cell growth at 10^-8 M after 48 hrs by SRB assay; settings: read-out: Activity
[10] = test system: UACC-257; assay: Cytotoxicity against human UACC257 cells assessed as cell growth at 10^-6 M after 48 hrs by SRB assay; settings: UACC-257, 48 h, read-out: Activity
[11] = test system: SF-295; assay: Cytotoxicity against human SF295 cells assessed as cell growth at 10^-8 M after 48 hrs by SRB assay; settings: SF-295, 48 h, read-out: Activity
[12] = test system: U-251; assay: Cytotoxicity against human U251 cells assessed as cell growth at 10^-4 M after 48 hrs by SRB assay; settings: U-251, 48 h, read-out: Activity
[13] = test system: M14; assay: Cytotoxicity against human M14 cells assessed as cell growth at 10^-6 M after 48 hrs by SRB assay; settings: M14, 48 h, read-out: Activity
[14] = test system: HCT-15; assay: Cytotoxicity against human HCT15 cells assessed as cell growth at 10^-8 M after 48 hrs by SRB assay; settings: HCT-15, 48 h, read-out: Activity; procedure, shortened: as §3
[15] = test system: DU-145; assay: Growth inhibition of human DU145 cells after 48 hrs by SRB assay; settings: DU-145, 48 h
Procedure, shortened: (§4)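 Same 48 h NCI-60 five-dose SRB protocol. Adherent lines were fixed with cold TCA at 10% final; suspension lines such as CCRF-CEM were fixed with 16% final TCA. Stain was 0.4% SRB in 1% acetic acid for 10 min, solubilized in 10 mM Tris base and read at 515 nm. GI50 came from log concentration–growth curves, solving [(Ti−Tz)/(C−Tz)]×100 = 50.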

[16] = test system: CCRF-CEM; assay: Growth inhibition of human CCRF-CEM cells after 48 hrs by SRB assay; settings: for CC50: read-out: LC50 (the source's name); procedure, shortened: as §4
[17] = test system: MDA-MB-435; assay: Cytotoxicity against human MDA-MB-435 cells assessed as cell growth at 10^-7 M after 48 hrs by SRB assay; settings: MDA-MB-435, 48 h, read-out: Activity
[18] = test system: OVCAR-4; assay: Cytotoxicity against human OVCAR4 cells assessed as cell growth at 10^-8 M after 48 hrs by SRB assay; settings: OVCAR-4, 48 h, read-out: Activity
[19] = test system: SW-620; assay: Cytotoxicity against human SW620 cells assessed as cell growth at 10^-6 M after 48 hrs by SRB assay; settings: SW-620, 48 h, read-out: Activity
[20] = test system: UACC-257; assay: Growth inhibition of human UACC257 cells after 48 hrs by SRB assay; settings: UACC-257, 48 h; for CC50: read-out: LC50 (the source's name); procedure, shortened: as §2
[21] = test system: 786-0; assay: Cytotoxicity against human 786-0 cells assessed as cell growth at 10^-8 M after 48 hrs by SRB assay; settings: 786-0, 48 h, read-out: Activity; procedure, shortened: as §1
[22] = test system: SNB-75; assay: Cytotoxicity against human SNB75 cells assessed as cell growth at 10^-8 M after 48 hrs by SRB assay; settings: SNB-75, 48 h, read-out: Activity
[23] = test system: CAKI-1; assay: Cytotoxicity against human Caki1 cells assessed as cell growth at 10^-8 M after 48 hrs by SRB assay; settings: CAKI-1, 48 h, read-out: Activity; procedure, shortened: as §1
[24] = test system: SNB-19; assay: Cytotoxicity against human SNB19 cells assessed as cell growth at 10^-6 M after 48 hrs by SRB assay; settings: SNB-19, 48 h, read-out: Activity
[25] = test system: SK-OV-3; assay: Growth inhibition of human SKOV3 cells after 48 hrs by SRB assay; settings: SK-OV-3, 48 h; for CC50: read-out: LC50 (the source's name); procedure, shortened: as §2
[26] = test system: CAKI-1; assay: Cytotoxicity against human Caki1 cells assessed as cell growth at 10^-6 M after 48 hrs by SRB assay; settings: CAKI-1, 48 h, read-out: Activity; procedure, shortened: as §1
[27] = test system: MDA-MB-435; assay: Cytotoxicity against human MDA-MB-435 cells assessed as cell growth at 10^-8 M after 48 hrs by SRB assay; settings: MDA-MB-435, 48 h, read-out: Activity
[28] = test system: SW-620; assay: Cytotoxicity against human SW620 cells assessed as cell growth at 10^-5 M after 48 hrs by SRB assay; settings: SW-620, 48 h, read-out: Activity

## COc1ccc(-c2nn3cc(-c4ccc(O)cc4O)nc3s2)cc1
[1]
  growth at 0.01 µM: 106%
[2]
  GI50: 5.13 µM
  TGI: > 100 µM
  CC50: > 100 µM
[3]
  growth at 0.01 µM: 103%
[4]
  GI50: 2.61 µM
  LC50: > 100 µM
  TGI: 18.6 µM
[5]
  growth at 0.1 µM: 88%
[6]
  growth at 10 µM: -33%
[7]
  GI50: 2.23 µM
  TGI: 37.4 µM
  CC50: > 100 µM
[8]
  growth at 0.01 µM: 96%
[9]
  growth at 0.01 µM: 89%
[10]
  growth at 1 µM: 83%
[11]
  growth at 0.01 µM: 95%
[12]
  growth at 100 µM: -46%
[13]
  growth at 1 µM: 81%
[14]
  growth at 0.01 µM: 96%
[15]
  GI50: 4.37 µM
  LC50 (lethal concentration 50): > 100 µM
  TGI: > 100 µM
[16]
  GI50: 5.08 µM
  TGI: > 100 µM
  CC50: > 100 µM
[17]
  growth at 0.1 µM: 91%
[18]
  growth at 0.01 µM: 95%
[19]
  growth at 1 µM: 86%
[20]
  GI50: 4.98 µM
  TGI: 76.4 µM
  CC50: > 100 µM
[21]
  growth at 0.01 µM: 97%
[22]
  growth at 0.01 µM: 69%
[23]
  growth at 0.01 µM: 95%
[24]
  growth at 1 µM: 85%
[25]
  GI50: 1.7 µM
  TGI: 3.62 µM
  CC50: 7.72 µM
[26]
  growth at 1 µM: 69%
[27]
  growth at 0.01 µM: 97%
[28]
  growth at 10 µM: 26%

## COc1ccc(-c2nn3cc(-c4cccc(N)c4)nc3s2)cc1
[1]
  growth at 0.01 µM: 101%
[2]
  GI50: 5.26 µM
  TGI: > 100 µM
  CC50: > 100 µM
[3]
  growth at 0.01 µM: 81%
[4]
  GI50: 2.58 µM
  LC50: 89.6 µM
  TGI: 14.8 µM
[5]
  growth at 0.1 µM: 80%
[6]
  growth at 10 µM: -25%
[7]
  GI50: 2.65 µM
  TGI: 34.4 µM
  CC50: > 100 µM
[8]
  growth at 0.01 µM: 101%
[9]
  growth at 0.01 µM: 100%
[10]
  growth at 1 µM: 107%
[11]
  growth at 0.01 µM: 95%
[12]
  growth at 100 µM: -17%
[13]
  growth at 1 µM: 94%
[14]
  growth at 0.01 µM: 98%
[15]
  GI50: 6.79 µM
  LC50 (lethal concentration 50): > 100 µM
  TGI: 31.7 µM
[16]
  GI50: 1.77 µM
  TGI: > 100 µM
  CC50: > 100 µM
[17]
  growth at 0.1 µM: 88%
[18]
  growth at 0.01 µM: 92%
[19]
  growth at 1 µM: 86%
[20]
  GI50: 17.3 µM
  TGI: > 100 µM
  CC50: > 100 µM
[21]
  growth at 0.01 µM: 106%
[22]
  growth at 0.01 µM: 70%
[23]
  growth at 0.01 µM: 86%
[24]
  growth at 1 µM: 81%
[25]
  GI50: 2.72 µM
  TGI: 10.8 µM
  CC50: 54.9 µM
[26]
  growth at 1 µM: 46%
[27]
  growth at 0.01 µM: 95%
[28]
  growth at 10 µM: 40%
